Assay results from ChEMBL document CHEMBL2375217, “Structure activity relationship of phenolic diterpenes from Salvia officinalis as activators of the nuclear factor E2-related factor 2 pathway” (Bioorg Med Chem, 2013).
Activity calls are given as the source filed them. No cut-off for these calls is given here.

Columns and labels:
[1] = target: T1, Nuclear factor erythroid 2-related factor 2 (Mus musculus) (UniProt Q60795); test: Activation of Nrf2/ARE in E15 stage mouse primary cortical neurons at 6.25 to 50 uM after 48 hrs by human placental alkaline phosphatase reporter gene assay; assay type: cell-based; details: Cerebral cortex neuron
T1 sequence (whole entry): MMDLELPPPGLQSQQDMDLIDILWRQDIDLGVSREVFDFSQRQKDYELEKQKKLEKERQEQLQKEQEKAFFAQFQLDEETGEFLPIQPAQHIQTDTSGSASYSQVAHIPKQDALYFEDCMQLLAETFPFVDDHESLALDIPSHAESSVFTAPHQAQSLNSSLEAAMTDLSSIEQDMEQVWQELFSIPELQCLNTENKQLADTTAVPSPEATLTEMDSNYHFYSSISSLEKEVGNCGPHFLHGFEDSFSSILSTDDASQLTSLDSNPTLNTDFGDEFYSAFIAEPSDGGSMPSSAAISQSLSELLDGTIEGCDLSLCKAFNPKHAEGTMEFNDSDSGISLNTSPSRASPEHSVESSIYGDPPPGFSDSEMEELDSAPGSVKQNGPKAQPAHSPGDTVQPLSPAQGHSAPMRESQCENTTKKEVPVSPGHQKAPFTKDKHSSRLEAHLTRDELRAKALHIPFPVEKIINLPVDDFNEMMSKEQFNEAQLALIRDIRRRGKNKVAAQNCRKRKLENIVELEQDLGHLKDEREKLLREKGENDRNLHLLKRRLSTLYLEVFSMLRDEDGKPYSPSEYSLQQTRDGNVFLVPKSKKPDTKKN
Outline: (§1)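 Mixed cortical cultures (~40% astrocytes/60% neurons) from E15 ARE-hPAP reporter mice, hPAP driven by 51 bp rat NQO1 ARE promoter segment; 6 days in vitro, then compound in DMSO (0.1% final) for 48 h. Lysis in TMNC, endogenous phosphatase heat-inactivated in 200 mM DEA at 65 °C; CSPD chemiluminescence, hPAP-negative baseline subtracted; fold over vehicle, n = 5.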

[2] = target: T1, Nuclear factor erythroid 2-related factor 2 (Mus musculus); test: Activation of Nrf2/ARE in E15 stage mouse primary cortical neurons after 48 hrs by human placental alkaline phosphatase reporter gene assay; assay type: cell-based; details: Cerebral cortex neuron; outline: as §1
[3] = Cytotoxicity against E15 stage mouse primary cortical neurons at 50 uM by MTS assay; assay type: cell-based; details: cerebral cortex neuron
Outline: (§2)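 Mixed cortical cultures from E15 ARE-hPAP mice, 6 days in vitro (5% O2), exposed 48 h to compound in DMSO (0.1% final). Viability read by soluble MTS assay, normalised to vehicle as percent; mean ± SEM, n = 5, one-way ANOVA with Newman-Keuls.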

[4] = target: T1, Nuclear factor erythroid 2-related factor 2 (Mus musculus); test: Induction of Nrf2/ARE-mediated GCLC gene expression in E15 stage mouse primary cortical neurons at 10 uM after 24 hrs by qPCR analysis; assay type: cell-based; details: Cerebral cortex neuron
Outline: (§3)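 E15 ARE-hPAP mouse mixed cortical cultures treated 24 h with compound or vehicle; total RNA harvested for quantitative PCR, normalised to GAPDH, fold change vs vehicle; n = 8 treated, n = 4 vehicle.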

Cerebral cortex neuron [5] = test: Neuroprotective activity against H2O2-induced toxicity in E15 stage mouse primary cortical neurons at 10 uM incubated for 48 hrs prior to H2O2-treatment measured after 24 hrs by MTS assay; assay type: functional, cell-based
Outline: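 Cortical cultures pretreated 48 h with compound or vehicle, then exposed to increasing H2O2 concentrations for 24 h; viability by soluble MTS assay. n = 4 compound, n = 8 vehicle; one-way ANOVA with Newman-Keuls.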

[6] = target: T1, Nuclear factor erythroid 2-related factor 2 (Mus musculus); test: Activation of Nrf2/ARE in E15 stage mouse primary cortical neurons at 50 uM after 48 hrs by human placental alkaline phosphatase reporter gene; assay type: cell-based; details: Cerebral cortex neuron; outline: as §1
[7] = target: T1, Nuclear factor erythroid 2-related factor 2 (Mus musculus); test: Induction of Nrf2/ARE-mediated NQO1 gene expression in E15 stage mouse primary cortical neurons at 10 uM after 24 hrs by qPCR analysis; assay type: cell-based; details: Cerebral cortex neuron; outline: as §3
Cerebral cortex neuron [8] = test: Neuroprotective activity against H2O2-induced oxidative stress in E15 stage mouse primary cortical neurons at 10 uM incubated for 48 hrs prior to H2O2-treatment measured after 24 hrs by TUNEL/DAPI staining-based microscopic analysis; assay type: functional, cell-based
Outline: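 Cortical cultures pretreated 48 h with compound or vehicle, then 35 μM H2O2 for 24 h; fragmented DNA detected by TUNEL staining, nuclei counterstained with DAPI, imaged by photomicroscopy.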

[9] = target: T1, Nuclear factor erythroid 2-related factor 2 (Mus musculus); test: Activation of Nrf2/ARE in E15 stage mouse primary cortical neurons at 25 uM after 48 hrs by human placental alkaline phosphatase reporter gene assay relative to control; assay type: cell-based; details: Cerebral cortex neuron; outline: as §1
[10] = Cytotoxicity against E15 stage mouse primary cortical neurons at 25 uM by MTS assay; assay type: cell-based; details: cerebral cortex neuron; outline: as §2
[11] = target: T1, Nuclear factor erythroid 2-related factor 2 (Mus musculus); test: Induction of Nrf2/ARE-mediated GCLM gene expression in E15 stage mouse primary cortical neurons at 20 uM after 24 hrs by qPCR analysis; assay type: cell-based; details: Cerebral cortex neuron
Outline: (§4)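 Mixed cortical cultures (~40% astrocytes, 60% neurons) from E15 ARE-hPAP reporter mouse pups, grown in Neurobasal/B27 medium at 37 °C under 5% O2, 5% CO2. Treated with compound or vehicle for 24 h. Total RNA used for quantitative PCR, normalised to GAPDH and expressed as fold change relative to vehicle. Mean ± SEM, n = 8 treated, n = 4 vehicle. One-way ANOVA with Newman-Keuls.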

Cerebral cortex neuron [12] = test: Neuroprotective activity against H2O2-induced toxicity in E15 stage mouse primary cortical neurons at 20 uM incubated for 48 hrs prior to H2O2-treatment measured after 24 hrs by MTS assay; assay type: functional, cell-based
Outline: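 Mixed cortical cultures (~40% astrocytes, 60% neurons) from E15 ARE-hPAP reporter mouse pups were pretreated with compound or vehicle for 48 h. They were then challenged with increasing H2O2 concentrations for 24 h. Viability was read by soluble MTS assay. Mean ± SEM, n = 4 compound, n = 8 vehicle. One-way ANOVA with Newman-Keuls.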

[13] = target: T1, Nuclear factor erythroid 2-related factor 2 (Mus musculus); test: Induction of Nrf2/ARE-mediated NQO1 gene expression in E15 stage mouse primary cortical neurons at 20 uM after 24 hrs by qPCR analysis; assay type: cell-based; details: Cerebral cortex neuron; outline: as §4
[14] = target: T1, Nuclear factor erythroid 2-related factor 2 (Mus musculus); test: Induction of Nrf2/ARE-mediated GCLC gene expression in E15 stage mouse primary cortical neurons at 20 uM after 24 hrs by qPCR analysis; assay type: cell-based; details: Cerebral cortex neuron; outline: as §4
Cerebral cortex neuron [15] = test: Neuroprotective activity against H2O2-induced oxidative stress in E15 stage mouse primary cortical neurons at 20 uM incubated for 48 hrs prior to H2O2-treatment measured after 24 hrs by TUNEL/DAPI staining-based microscopic analysis; assay type: functional, cell-based
Outline: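 Mixed cortical cultures (~40% astrocytes, 60% neurons) from E15 ARE-hPAP reporter mouse pups were pretreated with compound or vehicle for 48 h. They were then exposed to 35 μM H2O2 for a further 24 h. Fragmented DNA was stained by TUNEL and nuclei by DAPI, and both were imaged by photomicroscopy.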

SMILES	Activity [1]	Activity [2]	Activity [3]	also measured
CC(C)(C)c1cc(O)ccc1O	Active			
CC(C)c1cc2c(c(O)c1O)C1=C(CC2)C(C)(C)CCC1=O	Active	Dose-dependent effect		
CC(C)c1cc2c(c(O)c1O)[C@@]13CCCC(C)(C)[C@@H]1[C@H](OC3=O)[C@@H]2O	Active	Dose-dependent effect		
CC(C)c1cc2c(c(O)c1O)[C@@]13CCCC(C)(C)[C@@H]1[C@H](OC3=O)[C@H]2O	Active	Dose-dependent effect		
COc1c(C(C)C)cc2c(c1O)[C@@]1(C(=O)O)CCCC(C)(C)[C@@H]1CC2	inactive			
CC(C)c1cc2c(c(O)c1O)[C@@]1(C=O)CCCC(C)(C)[C@@H]1CC2 [CARNOSALDEHYDE]		Dose-dependent effect	Toxic	Activity [4]: Active; Activity (Cerebral cortex neuron [5]): Active; Activity [6]: inactive; Activity [7]: Active; Activity (Cerebral cortex neuron [8]): Active; fold change (FC) [9]: 50; Activity [10]: Toxic
CC(C)c1cc2c(c(O)c1O)[C@@]1(C(=O)O)CCCC(C)(C)[C@@H]1CC2 [CARNOSIC ACID]	Active	Dose-dependent effect	Toxic	
CC(C)c1cc2c(c(O)c1O)[C@@]13CCCC(C)(C)[C@@H]1C[C@@H]2OC3=O [CARNOSOL]		Dose-dependent effect	Toxic	Activity [11]: Active; Activity (Cerebral cortex neuron [12]): Active; Activity [6]: inactive; Activity [13]: Active; Activity [14]: Active; fold change (FC) [9]: 50; Activity (Cerebral cortex neuron [15]): Active
